According to ChEMBL document CHEMBL3045357, “DNA adducts as biomarkers for oxidative and genotoxic stress from pesticides in crop plants” (J Agric Food Chem, 2008):

How the values were obtained:
Assay type in all cases: organism-based
Details in all cases: in vivo, other, 336 h
Glycine max [1] = experiment: Genotoxicity in Glycine max (soybean) exposed to compound through spray 4 times over 2 weeks assessed as relative adduct level A2 measured per 10^9 nucleotides using HX-dG internal standard using [32P]labeling based autoradiography relative to untreated control
Summary of the method: (§1)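 Plants (2–6 weeks grown), groups of 2–4, sprayed 4 times over 2 weeks with formulations diluted per label (chlorothalonil 1:256, carbaryl 1:64 in water); controls water-sprayed. DNA from 1 g leaf via DNeasy Maxi kit. 10 µg DNA digested with micrococcal nuclease/spleen phosphodiesterase (4 h, 37 °C), NP1-enriched (45 min, 37 °C), labelled with [γ-32P]ATP/T4 kinase (45 min, 37 °C).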

Glycine max [2] = experiment: Genotoxicity in Glycine max (soybean) exposed to compound through spray 4 times over 2 weeks assessed as relative adduct level A3 measured per 10^9 nucleotides using HX-dG internal standard using [32P]labeling based autoradiography relative to untreated control; summary of the method: as §1
Glycine max [3] = experiment: Genotoxicity in Glycine max (soybean) exposed to compound through spray 4 times over 2 weeks assessed as HNE-dG adducts using [32P]labeling based autoradiography (reference value: 34 cpm); summary of the method: as §1
Glycine max [4] = experiment: Genotoxicity in Glycine max (soybean) exposed to compound through spray 4 times over 2 weeks assessed as relative adduct level A4 measured per 10^9 nucleotides using HX-dG internal standard using [32P]labeling based autoradiography relative to untreated control; summary of the method: as §1
Glycine max [5] = experiment: Genotoxicity in Glycine max (soybean) exposed to compound through spray 4 times over 2 weeks assessed as relative adduct level A2 measured per 10^9 nucleotides using [32P]labeling based autoradiography relative to untreated control; summary of the method: as §1
Glycine max [6] = experiment: Genotoxicity in Glycine max (soybean) exposed to compound through spray 4 times over 2 weeks assessed as relative adduct level A4 measured per 10^9 nucleotides using [32P]labeling based autoradiography relative to untreated control; summary of the method: as §1
Glycine max [7] = experiment: Genotoxicity in Glycine max (soybean) exposed to compound through spray 4 times over 2 weeks assessed as relative adduct level A1 measured per 10^9 nucleotides using [32P]labeling based autoradiography relative to untreated control; summary of the method: as §1
Glycine max [8] = experiment: Genotoxicity in Glycine max (soybean) exposed to compound through spray 4 times over 2 weeks assessed as HX-dG adducts using [32P]labeling based autoradiography; summary of the method: as §1
Glycine max [9] = experiment: Genotoxicity in Glycine max (soybean) exposed to compound through spray 4 times over 2 weeks assessed as relative adduct level A1 measured per 10^9 nucleotides using HX-dG internal standard using [32P]labeling based autoradiography relative to untreated control; summary of the method: as §1
Glycine max [10] = experiment: Genotoxicity in Glycine max (soybean) exposed to compound through spray 4 times over 2 weeks assessed as HX-dG adducts measured per 10^9 nucleotides using [32P]labeling based autoradiography; summary of the method: as §1
Glycine max [11] = experiment: Genotoxicity in Glycine max (soybean) exposed to compound through spray 4 times over 2 weeks assessed as relative adduct level A5 measured per 10^9 nucleotides using HX-dG internal standard using [32P]labeling based autoradiography relative to untreated control; summary of the method: as §1
Glycine max [12] = experiment: Genotoxicity in Glycine max (soybean) exposed to compound through spray 4 times over 2 weeks assessed as HNE-dG adducts measured per 10^9 nucleotides using [32P]labeling based autoradiography (reference value: 2 no unit); summary of the method: as §1
Glycine max [13] = experiment: Genotoxicity in Glycine max (soybean) exposed to compound through spray 4 times over 2 weeks assessed as relative adduct level A3 measured per 10^9 nucleotides using [32P]labeling based autoradiography relative to untreated control; summary of the method: as §1
Glycine max [14] = experiment: Genotoxicity in Glycine max (soybean) exposed to compound through spray 4 times over 2 weeks assessed as relative adduct level A5 measured per 10^9 nucleotides using [32P]labeling based autoradiography relative to untreated control; summary of the method: as §1

Compound: CNC(=O)Oc1cccc2ccccc12 [CARBARIL]
- Activity (Glycine max [1]): 571 cpm
- Activity (Glycine max [2]): 809 cpm
- Activity (Glycine max [3]): 2956 cpm
- Activity (Glycine max [4]): 773 cpm
- Activity (Glycine max [5]): 11
- Activity (Glycine max [6]): 15
- Activity (Glycine max [7]): 11
- Activity (Glycine max [8]): 6310 cpm
- Activity (Glycine max [9]): 569 cpm
- Activity (Glycine max [10]): 164
- Activity (Glycine max [11]): 2767 cpm
- Activity (Glycine max [12]): 58
- Activity (Glycine max [13]): 16
- Activity (Glycine max [14]): 54
